# Measured values as given in ChEMBL document CHEMBL2057082, “Discovery of N-(4-methoxy-7-methylbenzo[d]thiazol-2-yl)isonicatinamide, ML293, as a novel, selective and brain penetrant positive allosteric modulator of the muscarinic 4 (M4) receptor” (Bioorg Med Chem Lett, 2012).
# Active and inactive are the calls of the source. The rule behind the calls is not given here.
# Assays:
# [1] = target: T1, Muscarinic acetylcholine receptor M4 (Homo sapiens) (UniProt P08173); experiment: (§1) Positive allosteric modulation of human M4 receptor expressed in CHO-K1 cells coexpressing Gqi5 assessed as potentiation of acetylcholine-mediated calcium mobilization incubated for 144 secs prior to acetylcholine addition by Fluo-4-AM staining; format: functional, cell-based
# T1 sequence (whole entry): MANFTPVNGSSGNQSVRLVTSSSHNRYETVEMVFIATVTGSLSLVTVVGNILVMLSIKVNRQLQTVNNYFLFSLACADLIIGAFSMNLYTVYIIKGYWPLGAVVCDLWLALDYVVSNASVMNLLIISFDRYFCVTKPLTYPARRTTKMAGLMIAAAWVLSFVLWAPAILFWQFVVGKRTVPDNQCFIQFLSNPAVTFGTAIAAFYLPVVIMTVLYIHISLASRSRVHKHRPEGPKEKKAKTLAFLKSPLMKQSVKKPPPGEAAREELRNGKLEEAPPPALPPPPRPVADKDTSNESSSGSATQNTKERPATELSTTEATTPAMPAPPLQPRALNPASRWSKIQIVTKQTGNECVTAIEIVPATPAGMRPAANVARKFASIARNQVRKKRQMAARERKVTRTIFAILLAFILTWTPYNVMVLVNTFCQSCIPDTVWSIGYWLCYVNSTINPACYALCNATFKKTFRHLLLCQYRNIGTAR
# How it was run: (§2)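 hM4 stably cotransfected with chimeric Gqi5 in CHO-K1 cells. Cells plated overnight at 37 °C, loaded with Fluo-4 AM for 45 min at 37 °C in HBSS/20 mM HEPES/2.5 mM probenecid. Compound pretreated 144 s (0.3% DMSO final), then EC20 ACh, then EC80 ACh 86 s later; kinetic fluorescence at 37 °C.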
# [2] = target: T1, Muscarinic acetylcholine receptor M4 (Homo sapiens); experiment: Positive allosteric modulation of human M4 receptor expressed in CHO-K1 cells coexpressing Gqi5 assessed as potentiation of acetylcholine-mediated calcium mobilization incubated for 144 secs prior to acetylcholine addition by Fluo-4-AM staining relative to acetylcholine; format: functional, cell-based
# How it was run: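 hM4-Gqi5 CHO-K1 cells, plated overnight, loaded with Fluo-4 AM (45 min, 37 °C). Compound (0.3% DMSO final) preincubated 144 s, then ACh EC20 added, and EC80 added 86 s later; 1 mM ACh wells for normalization. Calcium read at 37 °C, normalized to baseline and then to maximal ACh response. EC50 from four-parameter logistic fit; three independent determinations in triplicate.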
# [3] = target: T2, Muscarinic acetylcholine receptor M4 (Homo sapiens, UniProt P08173); experiment: as §1; format: functional, cell-based; how it was run: as §2
# T2 sequence (P08173 whole entry): T1 sequence (whole entry)
# [4] = Plasma clearance in rat; format: ADME, organism-based
Structure (SMILES),pEC50 [1],%max [2] [%],EC50 [3] [µM],other results
O=C(Nc1nc2cccnc2s1)c1cccnn1,inactive,–,–,–
O=C(Nc1nc2cccnc2s1)C1CCCC1,inactive,–,–,–
COc1ccc(C)c2sc(NC(=O)C3CC3)nc12,–,61.5,> 10,–
COc1ccc(C)c2sc(NS(=O)(=O)c3ccc(C(F)(F)F)cc3)nc12,inactive,–,–,–
COc1ccc2nc(NC(=O)c3ccncc3)sc2n1,inactive,–,–,–
COc1ccc(C)c2sc(NC(=O)c3cccnc3)nc12,–,37.6,2.34,–
COc1ccc(C)c2sc(NC(=O)c3cnccn3)nc12,–,38.2,1.12,–
COc1ccc(C)c2sc(NC(=O)c3ccc(F)cc3F)nc12,inactive,–,–,–
COc1ccc(C)c2sc(NC(=O)C3CC3C)nc12 (configuration not stated),–,66.5,> 10,–
COc1ccc(C)c2sc(NC(=O)N3CCCCC3)nc12,inactive,–,–,–
COc1ccc(C)c2sc(NC(=O)C3CCCC3)nc12,–,45,> 10,–
COc1ccc(C)c2sc(NC(=O)C3=COCCO3)nc12,–,55.7,1.82,–
COc1ccc(C)c2sc(C(=O)NC3CC3)nc12,–,35.6,7.76,–
O=C(Nc1nc2cccnc2s1)C1CCC1,inactive,–,–,–
COc1ccc(C)c2sc(NC(=O)C3CCCCC3)nc12,–,43.7,> 10,–
COc1ccc(C)c2sc(NC(=O)CC(C)(C)C)nc12,inactive,–,–,–
COc1ccc(C)c2sc(C(=O)NC3CCCCC3)nc12,inactive,–,–,–
COc1ccc(C)c2sc(NC(=O)NC3CC3)nc12,–,39.3,> 10,–
COc1ccc(C)c2sc(NS(=O)(=O)c3cnn(C)c3)nc12,inactive,–,–,–
COc1ccc(C)c2sc(NC(=O)CC3CC3)nc12,inactive,–,–,–
COc1ccc(C)c2sc(NC(=O)C3CCCOC3)nc12 (configuration not stated),–,44,> 10,–
O=C(Nc1nc2cccnc2s1)c1cnccn1,inactive,–,–,–
COc1ccc(C)c2sc(NC(=O)NCc3ccncc3)nc12,inactive,–,–,–
COc1ccc(C)c2sc(NC(=O)CCc3ccccc3)nc12,inactive,–,–,–
COc1ccc(C)c2sc(NC(=O)NC3CCCC3)nc12,–,36.5,7.08,–
Cc1nc2sc(C(=O)NCc3ccncc3)c(N)c2c(C)c1Cl,–,–,–,clearance [4]: > 100 mL/min/kg
COc1ccc(C)c2sc(NC(=O)c3ccco3)nc12,–,51.8,1.35,–

Structure (SMILES),pEC50 [1],%max [2] [%],EC50 [3] [µM],other results
COCC(=O)Nc1nc2c(OC)ccc(C)c2s1,–,43.2,> 10,–
COc1cccc2sc(NC(=O)c3ccncc3)nc12,–,36.5,2.82,–
COc1ccc(C)c2sc(NC(=O)Nc3ccncc3)nc12,inactive,–,–,–
CCCC(=O)Nc1nc2c(OC)ccc(C)c2s1,–,52.5,> 10,–
COc1ccc(C)c2sc(NS(=O)(=O)c3ccc4occc4c3)nc12,inactive,–,–,–
COc1ccc(C)c2sc(NC(=O)c3ccc(C)cc3)nc12,inactive,–,–,–
COc1ccc(C)c2sc(C(=O)Nc3ccc(C)nc3)nc12,inactive,–,–,–
COc1ccc(C)c2sc(NS(=O)(=O)c3cccc(C)c3)nc12,inactive,–,–,–
COc1ccc(C)c2sc(NC(C)=O)nc12,inactive,–,–,–
COc1ccc(C)c2sc(NC(=O)NC3CCC3)nc12,inactive,–,–,–
COc1ccc(C)c2sc(NC(=O)c3c(F)cccc3F)nc12,inactive,–,–,–
COc1ccc(C)c2sc(NC(=O)C3CCC3)nc12,–,52.2,> 10,–
COc1ccc(C)c2sc(C(=O)NCc3ccncc3)nc12,inactive,–,–,–
COc1ccc(C)c2sc(NS(=O)(=O)c3cc(C)ccn3)nc12,inactive,–,–,–
COc1ccc(C)c2sc(NS(=O)(=O)c3ccc(F)cc3F)nc12,inactive,–,–,–
Cc1cc(OCc2ccncc2)nc2sc(C(=O)NCc3cccc(F)c3F)c(N)c12,–,–,–,clearance [4]: > 100 mL/min/kg
COc1ccc(C)c2sc(NS(=O)(=O)c3cccc(Cl)c3)nc12,inactive,–,–,–
O=C(Nc1nc2ccccc2s1)C1CCCCO1 (configuration not stated),inactive,–,–,–
COc1ccc(C)c2sc(NC(=O)N3CCCC3)nc12,–,43.5,> 10,–
COc1ccc(CNC(=O)c2sc3nc(C)cc(C)c3c2N)cc1,–,–,–,clearance [4]: > 100 mL/min/kg
COc1ccc(C)c2sc(NC(=O)c3ccc(F)cc3)nc12,inactive,–,–,–
COc1ccc(C)c2sc(NC(=O)c3ccccn3)nc12,inactive,–,–,–
COc1ccc(C)c2sc(NC(=O)c3ccc(F)c(F)c3)nc12,inactive,–,–,–
COc1ccc(C)c2sc(NC(=O)C3=C(C)OCCO3)nc12,inactive,–,–,–
COc1ccc(C)c2sc(NC(=O)c3cc(F)cc(F)c3)nc12,inactive,–,–,–
COc1ccc(C)c2sc(NC(=O)C3CCCCO3)nc12 (configuration not stated),–,64.1,> 10,–
CCCCC1CC1C(=O)Nc1nc2c(OC)ccc(C)c2s1 (configuration not stated),inactive,–,–,–
